Compounds with a hit are over-represented: about 5.8% of the library has one in this group of screens.
IDH1 mut inh – inhibitors of human IDH1 R132H; 70,000 compounds, 0.18% hits; AID 624101; IDH1 R132H reductase, diaphorase/resazurin fluorescence, 60 min; O75874; inhibition, % at 10 µM; in the data active = inhibition above about 34%; inconclusive = no clear call, values can overlap the other calls; inactive = below about 11%
Tcruzi prolif – T. cruzi proliferation inhibition; T. cruzi beta-gal in NIH3T3, GalScreen luminescence, 90 h; inhibition, % at 8.34 µM; 77,000 compounds, 5.9% hits;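 active = mean inhibition above about 93%, with at least 55% of replicates each passing it, limit read from the data, passing the limit was not always enough; inconclusive = only one of those two conditions holds; inactive = neither condition holds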
GASC1 inh – KDM4C (human) demethylase inhibition. 96,000 compounds, 0.15% hits. GST-KDM4C 2-372, H3K9me3 peptide, LANCE TR-FRET. Q9H3R0. inhibition, % at 12.5 µM. AID 720574;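 active = mean replicate inhibition above about 25%, with at least 55% of replicates also reaching it, limit read from the data, passing the limit was not always enough; inconclusive = only one of those two conditions met; inactive = neither condition met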
Target sequence (Q9H3R0 2-372 limits assumed): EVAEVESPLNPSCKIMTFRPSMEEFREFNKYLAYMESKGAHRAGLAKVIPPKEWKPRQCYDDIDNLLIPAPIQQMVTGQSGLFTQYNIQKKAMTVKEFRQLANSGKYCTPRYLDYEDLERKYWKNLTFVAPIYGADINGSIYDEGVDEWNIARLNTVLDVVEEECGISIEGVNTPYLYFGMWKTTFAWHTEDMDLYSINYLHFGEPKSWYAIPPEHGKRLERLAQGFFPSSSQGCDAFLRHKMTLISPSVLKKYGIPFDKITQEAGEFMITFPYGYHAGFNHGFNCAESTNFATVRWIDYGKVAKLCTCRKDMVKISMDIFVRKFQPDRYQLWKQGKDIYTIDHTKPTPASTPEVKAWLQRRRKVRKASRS
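Material: GST-tagged GASC-1 (JMJD2C) catalytic fragment, aa 2-372. Input: enzyme final amount 10 nM. Medium: HEPES buffer, pH 7.5, plus ascorbate. Reagent: H3K9me3 peptide substrate, Fe(II), 2-oxoglutarate. Doses: single dose. Times: reaction 30 min RT, detection step 1 h RT. Measured by: LANCE TR-FRET. Evaluation: Fall in 671/618 emission ratio as inhibition.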
Pf Dd2 inh – inhibitors of Plasmodium falciparum Dd2 growth | activity change, % at 10 µM | 94,000 compounds, 2.3% hits | P. falciparum Dd2 growth, SYBR Green, 72 h; hits give low values; in the data active = activity change below about -80%; inconclusive = no clear call, values can overlap the other calls
A number is an active result; – = inactive; ? = inconclusive; · = no result given.

SMILES	IDH1 mut inh	Tcruzi prolif	GASC1 inh	Pf Dd2 inh
C[C@@H]1CN([C@@H](C)CO)C(=O)c2cc(C#Cc3ccccc3)cnc2O[C@H]1CN(C)C(=O)CCN1CCCCC1	–	–	–	-88
O=C(c1ccccc1F)N1C[C@@H]2O[C@@H](CNS(=O)(=O)c3ccccc3)CC[C@@H]21	·	·	·	–
CCCC#Cc1cnc2c(c1)C(=O)N([C@H](C)CO)C[C@@H](C)[C@H](CN(C)C(=O)Nc1cc(F)ccc1F)O2	–	–	–	-81
COc1cccc(CN2CC3(CCN(Cc4ccccn4)CC3)c3c([nH]c4cc(OC)ccc34)[C@@H]2CO)c1	·	·	–	-89
CC(C)(C)S(=O)N1Cc2cc(C(=O)NCc3ccc4c(c3)OCO4)nc(-c3cccc(-c4cc5ccccc5o4)c3)c2[C@H]1CCO (stereo partly drawn)	·	·	–	-93
C[C@H]1CN([C@@H](C)CO)C(=O)Cc2cc(NC(=O)CCCCCC(=O)Nc3ccccc3N)ccc2O[C@H]1CN(C)S(=O)(=O)c1ccc(Cl)cc1	·	–	–	-94
C[C@H](CO)N1C[C@H](C)[C@@H](CN(C)C(=O)Nc2cccc3ccccc23)Oc2ccc(NC(=O)Nc3ccc4c(c3)OCO4)cc2CC1=O	–	–	–	-81.9
CO[C@H]1CN(C)C(=O)c2cc(NC(=O)c3ccc(-c4ccccc4)cc3)ccc2OC[C@@H](C)NC[C@H]1C	–	·	–	–
C[C@H](CO)N1C[C@H](C)[C@H](CN(C)C(=O)Nc2cccc(Cl)c2Cl)OCc2ccccc2-c2c(n(C)c3ccccc23)C1=O	·	·	–	–
C[C@@H]1CN([C@H](C)CO)C(=O)c2cc(/C=C/c3ccccc3)cnc2O[C@@H]1CN(C)C(=O)C1CC1	·	·	–	-86.0
C[C@H](CO)N1C[C@H](C)[C@H](CN(C)S(=O)(=O)c2ccc(Cl)cc2)Oc2ccc(NC(=O)CCCCCC(=O)Nc3ccccc3N)cc2CC1=O	·	–	–	-91
COc1ccc2c3c(n(C)c2c1)[C@H](CO)N(CC1CC1)CC31CCN(C(=O)Nc2ccccc2)CC1	·	·	–	–
CC(=O)Nc1ccc2c(c1)C(=O)N(C)[C@H]1CC[C@@H](CC(=O)NCC3CC3)O[C@@H]1CO2	·	–	–	–
C[C@@H]1CN([C@H](C)CO)C(=O)c2cc(NC(=O)c3ccncc3)ccc2O[C@@H](C)CCCCO[C@@H]1CN(C)C(=O)Nc1cccc2ccccc12	–	·	–	-90
C[C@H](CO)N1C[C@H](C)[C@H](CN(C)C(=O)Nc2cccc3ccccc23)Oc2ccc(NC(=O)Nc3ccc(C(F)(F)F)cc3)cc2C1=O	–	–	–	–
Cc1nc(SCC(=O)Nc2ccc(Cl)cc2)c2ccsc2n1	–	·	·	·
O=C(Nc1ccc(Cl)cc1)N[C@H]1CC[C@H](CCNC(=O)c2ccccc2F)O[C@@H]1CO	–	–	·	–
C[C@H]1CN([C@@H](C)CO)C(=O)CCCn2nncc2CO[C@H]1CN(C)C(=O)Nc1ccc(C(F)(F)F)cc1	–	–	–	–
COc1ccc2c3c(n(C)c2c1)[C@@H](CO)N(C(=O)Nc1ccc(F)cc1)CC31CN(C(=O)c2ccccc2F)C1	·	·	–	-92
CC(=O)c1ccc(NC(=O)CSc2n[nH]c(-c3ccncc3)n2)cc1	–	·	·	·
C[C@@H]1CCCCO[C@H](CN(C)S(=O)(=O)c2ccc(Cl)cc2)[C@@H](C)CN([C@H](C)CO)C(=O)c2cc(NC(=O)NC3CCCCC3)ccc2O1	–	–	–	·
Cc1ccc(S(=O)(=O)N(C)C[C@@H]2OCCCC[C@@H](C)Oc3ccc(NC(=O)NC4CCCCC4)cc3C(=O)N([C@@H](C)CO)C[C@H]2C)cc1	–	–	–	–
C[C@@H]1CN([C@H](C)CO)C(=O)c2cc(NS(=O)(=O)c3cccs3)ccc2O[C@@H](C)CCCCO[C@@H]1CN(C)S(=O)(=O)c1ccc(F)cc1	–	–	–	-89
COc1ccccc1S(=O)(=O)N[C@@H]1CC[C@H](CCn2cc(C3CCCC3)nn2)O[C@@H]1CO	·	·	–	–
C[C@@H]1CN([C@@H](C)CO)C(=O)c2c(c3ccccc3n2C)-c2ccccc2CO[C@@H]1CN(C)Cc1ccccc1C(F)(F)F	·	·	–	-87
C[C@@H]1CN([C@@H](C)CO)C(=O)c2cc(N(C)C)ccc2O[C@@H]1CN(C)S(C)(=O)=O	–	–	–	–
N#C[C@@H]1[C@H](c2ccc(-c3ccccc3F)cc2)[C@@H](CO)N1C(=O)c1ccccn1	·	–	–	–
Cc1ccc(S(=O)(=O)N(C)C[C@H]2OCCCC[C@H](C)Oc3ccc(NC(=O)NC4CCCCC4)cc3C(=O)N([C@@H](C)CO)C[C@@H]2C)cc1	–	–	–	?
C[C@@H]1CCCCO[C@H](CN(C)C(=O)Nc2ccc(C(F)(F)F)cc2)[C@H](C)CN([C@H](C)CO)C(=O)c2cc(NC(=O)Nc3cccc4ccccc34)ccc2O1	·	–	–	-87
